The values that follow come from ChEMBL document CHEMBL2062467, “Design, synthesis, antimicrobial, anti-inflammatory and analgesic activity of novel isoxazolyl pyrimido[4,5-b]quinolines and isoxazolyl chromeno[2,3-d]pyrimidin-4-ones” (2012).

Common to all, as to assay type: functional
The subject of one test is Bacillus subtilis. In words: Antibacterial activity against Bacillus subtilis MTCC 441 after 24 hrs by broth dilution method. To be noted: MTCC 441, 24 h. The procedure, abridged: (§1)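 Broth dilution MIC in autoclaved nutrient broth tubes. Test compound was dissolved in acetone, and 100 mg/mL (so in the source) was added to the first tube, then serially diluted across the tubes.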
In general terms: Dilution methods test growth across graded concentrations, often in twofold steps.

Test [1] in a line: Antifungal activity against Verticillium dahliae after 72 to 96 hrs by agar cup method. An outline of the steps: (§2)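 Agar cup assay on potato dextrose agar. Plates were spread with 0.5 mL of a one-week-old fungal spore suspension, and 6 mm cups were bored into the agar. Different concentrations of compound in acetone were added to the cups. Acetone and clotrimazole served as controls. Plates were held at room temperature for 72–96 h.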

In the next test the test system is Klebsiella aerogenes. Description: Antibacterial activity against Klebsiella aerogenes MTCC 39 after 24 hrs by broth dilution method. To be noted: MTCC 39, 24 h. An outline of the steps: as §1
The test system of another test is Rhizoctonia solani. In words: Antifungal activity against Rhizoctonia solani after 72 to 96 hrs by agar cup method. An outline of the steps:
as §2

The test system of test [2] is Chromobacterium violaceum. In words: Antibacterial activity against Chromobacterium violaceum MTCC 2656 after 24 hrs by broth dilution method. Conditions: MTCC 2656, 24 h. An outline of the steps: as §1
For a further test, the system named is Fusarium oxysporum. In words: Antifungal activity against Fusarium oxysporum after 72 to 96 hrs by agar cup method. The procedure, abridged: as §2
Another test relates to Alternaria solani. In words: Antifungal activity against Alternaria solani after 72 to 96 hrs by agar cup method. The procedure, abridged:
as §2

The next test relates to Pythium aphanidermatum. In words: Antifungal activity against Pythium aphanidermatum after 72 to 96 hrs by agar cup method. An outline of the steps:
as §2

Test [3] relates to Lysinibacillus sphaericus. Description: Antibacterial activity against Bacillus sphaericus MTCC 511 after 24 hrs by broth dilution method. Conditions: MTCC 511, 24 h. The procedure, abridged: as §1
For test [4], the system named is Rattus norvegicus. In words: Analgesic activity in Albino rat assessed as reaction time at 10 mg/kg, po after 1 hr by Hot plate test. The procedure, abridged: (§3)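 Hot plate test of central analgesia in rats, six per group, with a vehicle control group and an Indomethacin group (10 mg/kg po). Test compounds were given orally at 10 mg/kg. Reaction time was read at 0, 1 and 2 h. Values are the mean of six, ± S.E., also expressed as % increase over basal. Statistics used ANOVA/LSD; Dunnett's test vs control (P < 0.05).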

The subject of the next test is Colletotrichum truncatum. Description: Antifungal activity against Colletotrichum capsici after 72 to 96 hrs by agar cup method. The procedure, abridged: as §2
The subject of another test is Pseudomonas aeruginosa. In words: Antibacterial activity against Pseudomonas aeruginosa MTCC 741 after 24 hrs by broth dilution method. Conditions: MTCC 741, 24 h. An outline of the steps: as §1
Test [5] relates to Rattus norvegicus. Description: Analgesic activity in Albino rat assessed as reaction time at 10 mg/kg, po after 2 hrs by Hot plate test. An outline of the steps: as §3
A further test deals with Staphylococcus aureus. In words: Antibacterial activity against Staphylococcus aureus MTCC 96 after 24 hrs by broth dilution method. Conditions: MTCC 96, 24 h. An outline of the steps: as §1

In brackets after ≈: the same amount, converted by molar mass.

The term MIC denotes the lowest concentration that inhibits growth of the organism. A higher MIC goes with a less susceptible organism. Take `Cc1ccc(/C=C/c2onc(C)c2-n2c(C)nc3nc4ccccc4cc3c2=O)cc1`: the MIC came to 19 µg/mL (≈ 46.5 µM) in the test on Bacillus subtilis; 12 µg/mL (≈ 29.4 µM) in test [1]; 18 µg/mL (≈ 44.1 µM) against Klebsiella aerogenes; 14 µg/mL (≈ 34.3 µM) with Rhizoctonia solani; 15 µg/mL (≈ 36.7 µM) in test [2]; 12 µg/mL (≈ 29.4 µM) against Fusarium oxysporum. For the same compound, the MIC with Alternaria solani was determined as 10 µg/mL (≈ 24.5 µM); against Pythium aphanidermatum, 15 µg/mL (≈ 36.7 µM); in test [3] it was 23 µg/mL (≈ 56.3 µM); with Colletotrichum truncatum it was 18 µg/mL (≈ 44.1 µM); against Pseudomonas aeruginosa, 23 µg/mL (≈ 56.3 µM); against Staphylococcus aureus, 25 µg/mL (≈ 61.2 µM). In addition, the values for the Time with Rattus norvegicus [4] and in the test with Rattus norvegicus [5] were 21.3 s and 21.1 s, respectively.

In the case of `Cc1ccc(/C=C/c2onc(C)c2N2CN=C3Oc4ccc(Cl)cc4C=C3C2=O)cc1`, the MIC amounted to 14 µg/mL (≈ 32.4 µM) against Bacillus subtilis; 10 µg/mL (≈ 23.2 µM) in test [1]; 18 µg/mL (≈ 41.7 µM) with Klebsiella aerogenes; 11 µg/mL (≈ 25.5 µM) against Rhizoctonia solani; 18 µg/mL (≈ 41.7 µM) in test [2]; 9 µg/mL (≈ 20.8 µM) in the test on Fusarium oxysporum. Besides, the MIC with Alternaria solani worked out at 8 µg/mL (≈ 18.5 µM); in the test on Pythium aphanidermatum, 9 µg/mL (≈ 20.8 µM); in [3], 16 µg/mL (≈ 37 µM); in the test on Colletotrichum truncatum, 12 µg/mL (≈ 27.8 µM); in the test with Pseudomonas aeruginosa it was 11 µg/mL (≈ 25.5 µM); in the test with Staphylococcus aureus it was 15 µg/mL (≈ 34.7 µM). The Time with Rattus norvegicus [4] was determined as 19.1 s; in the test with Rattus norvegicus [5] it was 24.7 s.

Regarding `Cc1noc(/C=C/c2ccccc2)c1N1CN=C2Oc3ccccc3C=C2C1=O`, the MIC in the test on Bacillus subtilis worked out at 18 µg/mL (≈ 46.9 µM); in [1] it was 18 µg/mL (≈ 46.9 µM); against Klebsiella aerogenes it was 18 µg/mL (≈ 46.9 µM); with Rhizoctonia solani, 12 µg/mL (≈ 31.3 µM); in test [2], 18 µg/mL (≈ 46.9 µM); against Fusarium oxysporum it was 16 µg/mL (≈ 41.7 µM). The MIC in the test on Alternaria solani came out at 20 µg/mL (≈ 52.2 µM); against Pythium aphanidermatum, 18 µg/mL (≈ 46.9 µM); in [3], 12 µg/mL (≈ 31.3 µM); with Colletotrichum truncatum, 20 µg/mL (≈ 52.2 µM); against Pseudomonas aeruginosa, 14 µg/mL (≈ 36.5 µM); in the test on Staphylococcus aureus, 16 µg/mL (≈ 41.7 µM). Further, the Time in the test with Rattus norvegicus [4] is 17.7 s; with Rattus norvegicus [5], 15.7 s.

As for `COc1ccc(/C=C/c2onc(C)c2-n2c(C)nc3nc4ccc(Cl)cc4cc3c2=O)cc1`, the minimal inhibitory concentration (MIC) against Bacillus subtilis is 12 µg/mL (≈ 26.1 µM); in test [1], 13 µg/mL (≈ 28.3 µM); with Klebsiella aerogenes, 11 µg/mL (≈ 24 µM); in the test on Rhizoctonia solani, 14 µg/mL (≈ 30.5 µM); in test [2], 14 µg/mL (≈ 30.5 µM); against Fusarium oxysporum, 11 µg/mL (≈ 24 µM). Besides, the minimal inhibitory concentration (MIC) with Alternaria solani stood at 12 µg/mL (≈ 26.1 µM); in the test on Pythium aphanidermatum, 17 µg/mL (≈ 37 µM); in [3], 10 µg/mL (≈ 21.8 µM); against Colletotrichum truncatum it was 16 µg/mL (≈ 34.9 µM); with Pseudomonas aeruginosa, 14 µg/mL (≈ 30.5 µM); against Staphylococcus aureus, 13 µg/mL (≈ 28.3 µM). Further, the Time with Rattus norvegicus [4] stood at 25.1 s; with Rattus norvegicus [5] it was 22.6 s.

As to `Cc1ccc2c(c1)C=C1C(=O)N(c3c(C)noc3/C=C/c3ccccc3)CN=C1O2`, the minimal inhibitory concentration (MIC) in the test on Bacillus subtilis worked out at 15 µg/mL (≈ 37.7 µM); in test [1], 22 µg/mL (≈ 55.4 µM); in the test with Klebsiella aerogenes, 15 µg/mL (≈ 37.7 µM); against Rhizoctonia solani, 24 µg/mL (≈ 60.4 µM); in test [2], 18 µg/mL (≈ 45.3 µM); against Fusarium oxysporum it was 20 µg/mL (≈ 50.3 µM). For the same compound, the minimal inhibitory concentration (MIC) is 20 µg/mL (≈ 50.3 µM) with Alternaria solani; 22 µg/mL (≈ 55.4 µM) with Pythium aphanidermatum; 18 µg/mL (≈ 45.3 µM) in test [3]; 18 µg/mL (≈ 45.3 µM) in the test on Colletotrichum truncatum; 12 µg/mL (≈ 30.2 µM) against Pseudomonas aeruginosa; 16 µg/mL (≈ 40.3 µM) in the test with Staphylococcus aureus. Besides, the Time in the test on Rattus norvegicus [4] worked out at 21.2 s; with Rattus norvegicus [5], 21.5 s.

As to `COc1ccc2c(c1)C=C1C(=O)N(c3c(C)noc3/C=C/c3ccccc3)CN=C1O2`, the MIC in the test with Bacillus subtilis is 18 µg/mL (≈ 43.5 µM); in test [1] it was 20 µg/mL (≈ 48.4 µM); against Klebsiella aerogenes it was 17 µg/mL (≈ 41.1 µM); with Rhizoctonia solani, 12 µg/mL (≈ 29 µM); in [2], 18 µg/mL (≈ 43.5 µM); against Fusarium oxysporum it was 12 µg/mL (≈ 29 µM). In addition, the minimum inhibitory concentration (MIC) against Alternaria solani was found to be 18 µg/mL (≈ 43.5 µM); in the test with Pythium aphanidermatum, 23 µg/mL (≈ 55.6 µM); in test [3], 12 µg/mL (≈ 29 µM); in the test on Colletotrichum truncatum it was 17 µg/mL (≈ 41.1 µM); with Pseudomonas aeruginosa, 24 µg/mL (≈ 58.1 µM); against Staphylococcus aureus, 22 µg/mL (≈ 53.2 µM). The Time with Rattus norvegicus [4] came out at 21.3 s; in the test with Rattus norvegicus [5] it was 13.4 s.

As to `Cc1noc(/C=C/c2ccccc2)c1N1CN=C2Oc3c(Br)cc(Br)cc3C=C2C1=O`, the minimum inhibitory concentration (MIC) in the test with Bacillus subtilis came out at 9 µg/mL (≈ 16.6 µM); in [1], 8 µg/mL (≈ 14.8 µM); against Klebsiella aerogenes, 5 µg/mL (≈ 9.24 µM); with Rhizoctonia solani it was 6 µg/mL (≈ 11.1 µM); in [2], 8 µg/mL (≈ 14.8 µM); with Fusarium oxysporum, 9 µg/mL (≈ 16.6 µM). Besides, the MIC stood at 7 µg/mL (≈ 12.9 µM) in the test with Alternaria solani; 8 µg/mL (≈ 14.8 µM) with Pythium aphanidermatum; 7 µg/mL (≈ 12.9 µM) in test [3]; 10 µg/mL (≈ 18.5 µM) with Colletotrichum truncatum; 6 µg/mL (≈ 11.1 µM) in the test with Pseudomonas aeruginosa; 8 µg/mL (≈ 14.8 µM) against Staphylococcus aureus. Further, the Time worked out at 23.3 s in the test on Rattus norvegicus [4] and 23.4 s in the test with Rattus norvegicus [5].

Regarding `COc1ccc(/C=C/c2onc(C)c2-n2c(C)nc3nc4ccccc4cc3c2=O)cc1`, the minimum inhibitory concentration (MIC) in the test on Bacillus subtilis is 18 µg/mL (≈ 42.4 µM); in test [1] it was 14 µg/mL (≈ 33 µM); against Klebsiella aerogenes, 20 µg/mL (≈ 47.1 µM); against Rhizoctonia solani, 14 µg/mL (≈ 33 µM); in test [2] it was 16 µg/mL (≈ 37.7 µM); with Fusarium oxysporum, 10 µg/mL (≈ 23.6 µM). Also, the minimal inhibitory concentration (MIC) in the test with Alternaria solani came out at 16 µg/mL (≈ 37.7 µM); against Pythium aphanidermatum it was 18 µg/mL (≈ 42.4 µM); in test [3], 22 µg/mL (≈ 51.8 µM); with Colletotrichum truncatum it was 16 µg/mL (≈ 37.7 µM); against Pseudomonas aeruginosa, 22 µg/mL (≈ 51.8 µM); against Staphylococcus aureus, 25 µg/mL (≈ 58.9 µM). Further, the Time in the test with Rattus norvegicus [4] came out at 21.7 s; with Rattus norvegicus [5], 21.4 s.
